Measurements published in ChEMBL document CHEMBL5532650, “Discovery of an orally active nitrothiophene-based antitrypanosomal agent” (Eur J Med Chem, 2024).
Activity calls are given as the source filed them. No cut-off for these calls is given here.

How the values were obtained:
[1] = test system: Trypanosoma brucei brucei; test: Antitrypanosomal activity against bloodstream forms of Trypanosoma brucei brucei strain 427 assessed as growth inhibition measured after 48 hrs by Alamar blue assay; format: functional, organism-based; conditions: Trypanosoma brucei, 427, 48 h
How it was run: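 Bloodstream T. b. brucei 427 at 5 x 10^3 cells/well in supplemented HMI-9 with 10% FBS. Compounds in DMSO over 0.01–50 μM, triplicates. After 48 h exposure, Alamar blue was added for 4 h at 37°C. Fluorescence read at ex/em 530/590 nm; suramin was the positive control. EC50 = half-maximal trypanosomal viability.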

[2] = test system: Trypanosoma brucei gambiense; test: Antitrypanosomal activity against bloodstream forms of Trypanosoma brucei gambiense 130R assessed as growth inhibition incubated for 68 hrs followed by treated with resazurin 4 to 6 hrs by resazurin based fluorescence assay; format: functional, organism-based
How it was run: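 Bloodstream 130R at 4x10^4 parasites/well in HMI-9 with 15% heat-inactivated fetal calf and 5% human serum. Eleven 3-fold dilutions spanned 100 to 0.002 μM. Plates ran 68 h at 37 °C in 5% CO2, then resazurin for 4–6 h. Fluorescence read at ex/em 536/588 nm; melarsoprol was the control.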

[3] = test system: Trypanosoma brucei rhodesiense; test: Antitrypanosomal activity against bloodstream forms of Trypanosoma brucei rhodesiense STIB 900 assessed as growth inhibition incubated for 70 hrs followed by treated with resazurin 2 to 4 hrs by resazurin based fluorescence assay; format: functional, organism-based
How it was run: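 Bloodstream STIB 900 at 2x10^4 parasites/well in HMI-9 with 15% heat-inactivated horse serum. Eleven 3-fold dilutions spanned 100 to 0.002 μM. Plates ran 70 h at 37 °C in 5% CO2, then resazurin for 2–4 h. Fluorescence read at ex/em 536/588 nm; melarsoprol was the control.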

HepG2 = test: Cytotoxicity against human HepG2 cells assessed as cell growth measured after 72 hrs mby MTT assay; format: toxicity, cell-based; conditions: hepg2, 72 h
How it was run: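 HepG2 in DMEM:F12 with 10% FBS were seeded at 5 x 10^5 cells/mL and allowed 18-24 h. Compounds in DMSO over 0.01–300 μM for 72 h. MTT was then added for 30 min, formazan dissolved in DMSO and absorbance read at 550 nm. Triplicates; SDS (10%) and podophyllotoxin were the controls. CC50 = half-maximal cellular viability.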

[4] = test system: Trypanosoma brucei rhodesiense; test: Inhibition of Trypanosoma brucei rhodesiense MVAT4 strain Cathepsin-L expressed in Pichia pastoris at 10 uM relative to control
How it was run: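 Trypanosomal cathepsin L, expressed in Pichia pastoris and purified, was tested at 10 μM after 1 hour. The read-out was percentage inhibition, with E-64 as positive control.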

[5] = Metabolic stability in mouse liver microsomes assessed as half life at 0.1 uM measured for every 15 mins by HPLC-MS/MS analysis; format: ADME, Microsome; conditions: 0.25 h
[6] = Metabolic stability in mouse liver S9 fraction assessed as half life at 0.1 uM measured for every 15 mins by HPLC-MS/MS analysis; format: ADME, subcellular; conditions: s9, 0.25 h
[7] = Initial plasma concentration in C57BL/6 mouse at 1 mg/kg, iv measured upto 24 hrs by LC-MS/MS analysis; format: ADME, organism-based
How it was run: (§1)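 Fasted male C57BL/6 mice (n = 3/group) were given a single IV dose of 1 mg/kg. Vehicle was 5% DMSO, 10% solutol and 85% PBS with 20% Captisol, at 1 mL/kg. Blood was taken at 0.083, 0.25, 0.5, 1, 2, 4, 6, 8 and 24 h and spun at 4°C to plasma. Plasma levels were measured by LC-MS/MS and parameters derived by non-compartmental analysis.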

[8] = Half life in C57BL/6 mouse at 1 mg/kg, iv measured upto 24 hrs by LC-MS/MS analysis; format: ADME, organism-based; conditions: in vivo; how it was run: as §1
[9] = AUC (0 to t) in C57BL/6 mouse at 1 mg/kg, iv measured upto 24 hrs by LC-MS/MS analysis; format: ADME, organism-based; conditions: in vivo; how it was run: as §1
[10] = AUC (0 to infinity) in C57BL/6 mouse at 1 mg/kg, iv measured upto 24 hrs by LC-MS/MS analysis; format: ADME, organism-based; conditions: in vivo; how it was run: as §1
[11] = Apparent volume of distribution in C57BL/6 mouse at 1 mg/kg, iv measured upto 24 hrs by LC-MS/MS analysis; format: ADME, organism-based; conditions: in vivo, read-out: Vz; how it was run: as §1
[12] = Clearance in C57BL/6 mouse at 1 mg/kg, iv measured upto 24 hrs by LC-MS/MS analysis; format: ADME, organism-based; conditions: in vivo; how it was run: as §1
[13] = Volume of distribution at steady state in C57BL/6 mouse at 1 mg/kg, iv measured upto 24 hrs by LC-MS/MS analysis; format: ADME, organism-based; conditions: in vivo, read-out: Vdss; how it was run: as §1
[14] = Mean residence time in C57BL/6 mouse at 1 mg/kg, iv measured upto 24 hrs by LC-MS/MS analysis; format: ADME, organism-based; conditions: in vivo; how it was run: as §1
[15] = Tmax in C57BL/6 mouse at 5 mg/kg, po measured upto 24 hrs by LC-MS/MS analysis; conditions: in vivo
[16] = Cmax in C57BL/6 mouse at 5 mg/kg, po measured upto 24 hrs by LC-MS/MS analysis; conditions: in vivo
[17] = Half life in C57BL/6 mouse at 5 mg/kg, po measured upto 24 hrs by LC-MS/MS analysis; conditions: in vivo
[18] = AUC (0 to t) in C57BL/6 mouse at 5 mg/kg, po measured upto 24 hrs by LC-MS/MS analysis; conditions: in vivo
[19] = Oral bioavailability in C57BL/6 mouse at 5 mg/kg measured upto 24 hrs by LC-MS/MS analysis; conditions: in vivo
[20] = AUC (0 to infinity) in C57BL/6 mouse at 5 mg/kg, po measured upto 24 hrs by LC-MS/MS analysis; conditions: in vivo
[21] = Mean residence time in C57BL/6 mouse at 5 mg/kg, po measured upto 24 hrs by LC-MS/MS analysis; conditions: in vivo
[22] = test system: Trypanosoma brucei rhodesiense; test: In vivo antitrypanosomal activity against Trypanosoma brucei rhodesiense infected in female NMRI mouse assessed survival rate at 200 mg/kg, po qd measured upto 60 days; conditions: time <= 60.0 day
[23] = test system: Trypanosoma brucei brucei; test: In vivo antitrypanosomal activity against Trypanosoma brucei brucei AnTat1.1 trypomastigotes expressing Renilla luciferase infected in BALB/c mouse assessed reduction in parasitemia at 100 mg/kg, po treated for 5 days; conditions: time 5.0 day
[24] = test system: Trypanosoma brucei brucei; test: In vivo antitrypanosomal activity against Trypanosoma brucei brucei AnTat1.1 trypomastigotes expressing Renilla luciferase infected in BALB/c mouse assessed suppression of parasite growth at 100 mg/kg, po treated for 5 days; conditions: time 5.0 day
[25] = test system: Trypanosoma brucei brucei; test: In vivo antitrypanosomal activity against Trypanosoma brucei brucei AnTat1.1 trypomastigotes expressing Renilla luciferase infected in BALB/c mouse assessed suppression of parasite growth at 100 mg/kg, ip treated for 5 days; conditions: time 5.0 day
[26] = Selectivity index, ratio of CC50 for cytotoxicity against human HepG2 cells to EC50 for Antitrypanosomal activity against bloodstream forms of Trypanosoma brucei brucei strain 427; format: toxicity, cell-based; conditions: read-out: Selectivity Index
[27] = Selectivity index, ratio of CC50 for cytotoxicity against human HepG2 cells to EC50 for Antitrypanosomal activity against bloodstream forms of Trypanosoma brucei gambiense 130R; format: toxicity, cell-based
[28] = Selectivity index, ratio of CC50 for cytotoxicity against human HepG2 cells to EC50 for Antitrypanosomal activity against bloodstream forms of Trypanosoma brucei rhodesiense STIB 900; format: toxicity, cell-based

Structure (SMILES) | EC50 [1] | EC50 [2] | EC50 [3] | CC50 (HepG2) | inhibition [4] | t1/2 [5] | t1/2 [6] | selectivity ratio [26] | selectivity ratio [27] | selectivity ratio [28] | further results
CNC(=O)/C=C/CNC(=O)c1ccc([N+](=O)[O-])s1 | 540 nM | 130 nM | 140 nM | > 75000 nM | 43.9% | > 60 min | > 60 min | – | – | – | C0 at 24 h [7]: 636 ng/mL; half-life [8]: 24 min; AUC(0-t) at 24 h [9]: 333 ng·h/mL; AUC [10]: 343.2 ng·h/mL; Vd [11]: 1.7 L/kg; clearance [12]: 48.8 mL/min/kg; Vd [13]: 1.6 L/kg; MRT [14]: 30 min; Tmax [15]: 18 min; Cmax [16]: 1650 ng/mL; half-life [17]: 30 min; AUC(0-t) at 24 h [18]: 1700 ng·h/mL; F [19]: 99.2%; AUC [20]: 1702.8 ng·h/mL; MRT [21]: 54 min; Activity [22]: Active; Activity [23]: Active; Activity [24]: Active; Activity [25]: Active
O=C(NC/C=C/S(=O)(=O)c1ccccc1)c1ccco1 | 1950 nM | – | – | 66300 nM | 30.6% | – | – | 34 | – | – | –
O=C(NC/C=C/S(=O)(=O)c1ccccc1)c1ccc([N+](=O)[O-])s1 | 6350 nM | 320 nM | 610 nM | 20400 nM | – | – | – | – | – | – | –
CNC(=O)/C=C/[C@H](CCc1ccccc1)NC(=O)c1ccc([N+](=O)[O-])s1 | 180 nM | 30 nM | 40 nM | 60000 nM | 58.4% | > 60 min | 19.49 min | 333 | 2000 | 1500 | –
CNC(=O)CCCNC(=O)c1ccc([N+](=O)[O-])s1 | 4120 nM | 1880 nM | 1960 nM | 69500 nM | inactive | – | – | 16.9 | 37 | 35.5 | –
O=C(NCCCS(=O)(=O)c1ccccc1)c1ccc([N+](=O)[O-])o1 | 990 nM | – | – | 44600 nM | 15% | – | – | 45 | – | – | –
CS(=O)(=O)/C=C/CNC(=O)c1ccc([N+](=O)[O-])s1 | 640 nM | 250 nM | 120 nM | 98600 nM | 23.2% | > 60 min | > 60 min | 154 | 395 | 822 | –
CS(=O)(=O)CCCNC(=O)c1ccc([N+](=O)[O-])s1 | 1290 nM | – | – | 98600 nM | 11.1% | – | – | 76.4 | – | – | –
CNC(=O)CCCNC(=O)c1cccs1 | > 30000 nM | – | – | > 300000 nM | inactive | – | – | – | – | – | –
CS(=O)(=O)CCCNC(=O)c1cccs1 | > 30000 nM | – | – | > 150000 nM | inactive | – | – | – | – | – | –
